Results reported in PMC6117112 (ACS chemical biology, 2018).
Read-outs that look alike come from different tables or passages of the source.

Experiments:
[1] = MTT cytotoxicity assay in A549 cells, in the dark; format: cell-based; details: human
A549 cells = experiment: Mitochondrial bioenergetics; format: cell-based, human
Method in brief: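 Seeded 20,000 cells/well 24 h before, then 4 h with vehicle (0.4% DMSO) or test compound (0.1, 1.0, 10 μM). One plate blue-LED illuminated 1 h at 37 °C, the other kept dark. XF base medium with 1 mM pyruvate, 2 mM glutamine, 25 mM glucose, pH 7.4; 30 min at 37 °C, no CO2. OCR over 80 min after oligomycin, FCCP, then rotenone/antimycin A (each 1.0 μM). Three experiments × 8 replicates; mean ±SEM; one-way ANOVA, Tukey.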

[2] = MTT cytotoxicity assay in HUVECs, in the dark; format: cell-based, human; details: human, HUVECs (human umbilical vein endothelial cells)
[3] = format: cell-based; details: human, A549 cells
[4] = format: cell-based; details: human, HUVECs (human umbilical vein endothelial cells)
HUVECs = experiment: MTT cytotoxicity assay in HUVECs, in the dark; format: cell-based, human; details: HUVECs, non-illuminated
mitochondria = details: cited from earlier work
[5] = 10 μM, after 1 h of illumination to induce CO release

Structure (SMILES) | IC50 [1] | IC50 [2] | IC50 [4] | also measured
O=C(NCC[P+](c1ccccc1)(c1ccccc1)c1ccccc1)c1ccc(-c2oc3cc4ccccc4cc3c(=O)c2O)cc1.[Br-] [Compound 2, (2-(4-(3-hydroxy-4-oxo-4H-benzo[g]chromen-2-yl)benzamido)ethyl)triphenylphosphonium bromide] | 14.1 ± 2.7 µM | 1.51 ± 1.4 µM | 3.78 ± 1.5 µM | ATP production (OCR) (A549 cells; [5]): decreased; basal respiration (OCR) (A549 cells; [5]): decreased; maximal respiration (OCR) (A549 cells; [5]): decreased; reserve capacity (OCR) (A549 cells; [5]): decreased; concentration needed to produce significant changes in bioenergetics parameters (A549 cells; light-triggered CO release): 10 µM; IC50 [3]: 4.6 ± 3.6 µM
O=C(NCCCCCCCC[P+](c1ccccc1)(c1ccccc1)c1ccccc1)c1ccc(-c2oc3cc4ccccc4cc3c(=O)c2O)cc1 [Compound 3, (8-(4-(3-hydroxy-4-oxo-4H-benzo[g]chromen-2-yl)benzamido)octyl)triphenylphosphonium bromide] | 8.48 ± 4 µM | 8.4 ± 3.6 µM |  | 
O=C(NCC[P+](c1ccccc1)(c1ccccc1)c1ccccc1)c1ccc(C(=O)Oc2cc3ccccc3cc2C(=O)O)cc1.[Br-] [Compound 4, (2-(4-(((3-carboxynaphthalen-2-yl)oxy)carbonyl)benzamido)ethyl)triphenylphosphonium bromide] | > 100 µM |  | > 100 µM | cytotoxicity (MTT), result in words (HUVECs): no cytotoxicity
O=C(NCCCCCCCC[P+](c1ccccc1)(c1ccccc1)c1ccccc1)c1ccc(C(=O)Oc2cc3ccccc3cc2C(=O)O)cc1 [Compound 5, (8-(4-(((3-carboxynaphthalen-2-yl)oxy)carbonyl)benzamido)octyl)triphenylphosphonium bromide] | 69.1 ± 11 µM | 90 ± 7.5 µM |  | 
O=C(O)CC[P+](c1ccccc1)(c1ccccc1)c1ccccc1.[Br-] [TPPBr, 2-carboxyethyl-triphenylphosphonium bromide, reference compound] | > 100 µM | > 100 µM | > 100 µM | changes in the mitochondrial bioenergetics profile (A549 cells; 0.1–10 μM, illuminated or non-illuminated cells): no significant changes
O=c1cc(-c2ccccc2)oc2cc(O)c(O)c(O)c12 [baicalein] |  |  |  | effect on mitochondrial bioenergetics (mitochondria): decreases ATP-production via uncoupling of mitochondrial membranes
O=c1c(O)c(-c2ccc(O)c(O)c2)oc2cc(O)cc(O)c12 [quercetin] |  |  |  | effect on mitochondrial bioenergetics (mitochondria): increases basal respiration, maximal respiration, ATP-linked respiration and the reserve capacity of mitochondria
